Results taken from ChEMBL document CHEMBL4257575, “Discovery of Novel Flavonoid Dimers To Reverse Multidrug Resistance Protein 1 (MRP1, ABCC1) Mediated Drug Resistance in Cancers Using a High Throughput Platform with "Click Chemistry"” (J Med Chem, 2018).

molecular target: Multidrug resistance-associated protein 1 (Homo sapiens, UniProt P33527); assay: Inhibition of MRP1 in human 2008/MRP1 cells assessed as potentiation of doxorubicin-induced cytotoxicity by measuring cell survival at 2 uM after 5 days by MTS assay relative to control; type: cell-based; conditions: 120 h
Procedure, shortened: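 2008/MRP1 cells (retroviral human MRP1 transfectant; RPMI 1640, 10% FBS) at 4,000 per well, with 100 nM doxorubicin plus crude, unpurified click products in DMSO: 2 µM in the primary screen, 1 µM in the secondary. Incubated 5 days at 37 °C. MTS/PMS added for 2 h at 37 °C, absorbance read at 490 nm. % survival is relative to wells without DOX or product. Run in triplicate, at least three experiments.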

Multidrug resistance-associated protein 1, sequence (P33527 whole entry): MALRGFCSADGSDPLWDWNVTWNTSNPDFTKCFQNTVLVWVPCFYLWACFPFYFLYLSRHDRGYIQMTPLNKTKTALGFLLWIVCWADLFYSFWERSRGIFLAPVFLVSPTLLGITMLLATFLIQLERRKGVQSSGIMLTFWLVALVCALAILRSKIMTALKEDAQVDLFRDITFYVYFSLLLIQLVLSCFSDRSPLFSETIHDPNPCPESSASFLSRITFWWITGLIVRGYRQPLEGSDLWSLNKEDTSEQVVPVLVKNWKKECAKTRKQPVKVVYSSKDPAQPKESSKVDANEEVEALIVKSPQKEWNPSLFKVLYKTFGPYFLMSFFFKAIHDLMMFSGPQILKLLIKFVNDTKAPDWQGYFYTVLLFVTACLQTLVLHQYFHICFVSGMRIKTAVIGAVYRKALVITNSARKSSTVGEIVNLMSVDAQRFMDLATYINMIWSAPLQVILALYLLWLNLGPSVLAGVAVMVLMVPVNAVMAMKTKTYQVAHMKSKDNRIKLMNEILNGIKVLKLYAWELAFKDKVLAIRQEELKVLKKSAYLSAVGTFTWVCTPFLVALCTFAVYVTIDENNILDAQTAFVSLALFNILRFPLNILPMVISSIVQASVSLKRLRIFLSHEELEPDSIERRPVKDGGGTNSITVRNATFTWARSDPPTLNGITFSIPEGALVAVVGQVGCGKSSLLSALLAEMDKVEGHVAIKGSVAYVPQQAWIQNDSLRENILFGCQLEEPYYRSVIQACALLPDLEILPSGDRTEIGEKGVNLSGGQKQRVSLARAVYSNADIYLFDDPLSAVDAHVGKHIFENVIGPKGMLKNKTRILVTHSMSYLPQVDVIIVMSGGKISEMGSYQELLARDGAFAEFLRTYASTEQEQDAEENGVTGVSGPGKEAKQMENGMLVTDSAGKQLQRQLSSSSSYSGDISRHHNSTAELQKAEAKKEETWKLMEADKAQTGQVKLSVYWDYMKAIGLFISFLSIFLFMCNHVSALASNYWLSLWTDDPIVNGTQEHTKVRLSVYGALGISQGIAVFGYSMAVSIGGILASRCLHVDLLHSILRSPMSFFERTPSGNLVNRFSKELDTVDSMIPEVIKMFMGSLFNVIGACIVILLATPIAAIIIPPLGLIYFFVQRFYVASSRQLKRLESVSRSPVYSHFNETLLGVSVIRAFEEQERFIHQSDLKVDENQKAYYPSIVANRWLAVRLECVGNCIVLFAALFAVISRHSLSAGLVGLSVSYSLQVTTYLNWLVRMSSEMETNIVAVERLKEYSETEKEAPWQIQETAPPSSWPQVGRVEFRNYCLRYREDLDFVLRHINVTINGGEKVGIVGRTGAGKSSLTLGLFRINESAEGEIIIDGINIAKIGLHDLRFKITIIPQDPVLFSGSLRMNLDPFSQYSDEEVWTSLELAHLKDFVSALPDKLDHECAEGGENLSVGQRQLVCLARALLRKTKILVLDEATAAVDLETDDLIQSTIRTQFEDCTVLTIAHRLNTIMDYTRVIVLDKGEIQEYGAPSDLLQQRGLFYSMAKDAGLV

| SMILES | Survival |
| --- | --- |
| O=c1cc(-c2ccccc2)oc2cc(OCCn3cc(-c4cccc(-c5cn(CCOc6ccc7occ(-c8ccccc8)c(=O)c7c6)nn5)c4)nn3)ccc12 | 90% |
| O=c1cc(-c2ccccc2)oc2cc(OCCOCCOCCn3cc(-c4ccc(-c5cn(CCOCCOCCOc6ccc7c(=O)cc(-c8ccccc8)oc7c6)nn5)cc4)nn3)ccc12 | 88% |
| O=c1cc(-c2ccc(OCCOCCOCCn3cc(CN(Cc4cn(CCOCCOCCOc5ccc(-c6cc(=O)c7ccccc7o6)cc5)nn4)Cc4cn(CCOCCOCCOc5ccc(-c6cc(=O)c7ccccc7o6)cc5)nn4)nn3)cc2)oc2ccccc12 | 77% |
| O=c1cc(-c2ccccc2)oc2cc(OCCn3cc(CN4CCN(Cc5cn(CCOc6ccc7occ(-c8ccccc8)c(=O)c7c6)nn5)CC4)nn3)ccc12 | 93% |
| O=c1cc(-c2ccc(OCCOCCn3cc(-c4ccc(-c5cn(CCOCCOc6ccc(-c7cc(=O)c8ccccc8o7)cc6)nn5)cc4)nn3)cc2)oc2ccccc12 | 81% |
| CN(CCN(C)Cc1cn(CCOCCOc2ccc(-c3cc(=O)c4ccccc4o3)cc2)nn1)Cc1cn(CCOCCOc2ccc(-c3cc(=O)c4ccccc4o3)cc2)nn1 | 87% |
| O=c1cc(-c2ccccc2)oc2cc(OCCOCCOCCn3cc(CN4CCN(Cc5cn(CCOCCOCCOc6ccc7c(=O)cc(-c8ccccc8)oc7c6)nn5)CC4)nn3)ccc12 | 89% |
| COc1cccc(COc2c(-c3ccc(OCCOCCn4cc(CCCOc5ccc(-c6cc(=O)c7cc(F)ccc7o6)cc5)nn4)cc3)oc3ccccc3c2=O)c1 | 86% |
| Cc1ccc2oc(-c3ccc(OCCCCc4cn(CCOCCOCCOc5ccc(-c6oc7ccccc7c(=O)c6OCc6ccccc6)cc5)nn4)cc3)cc(=O)c2c1 | 59% |
| C#CCCCOc1ccc(-c2cc(=O)c3ccccc3o2)cc1 | 74% |
| O=c1cc(-c2ccc(OCCOCCOCCn3cc(CNc4ccccc4)nn3)cc2)oc2ccccc12 | 88% |
| O=C1c2ccccc2C(=O)N1CCc1cn(CCOCCOc2ccc(-c3oc4ccccc4c(=O)c3OCc3ccccc3)cc2)nn1 | 57% |
| COc1cccc(COc2c(-c3ccc(OCCOCCn4cc(CCCCOc5ccc(/C=C/C(=O)c6ccccc6O)cc5)nn4)cc3)oc3ccccc3c2=O)c1 | 74% |
| COc1cccc(COc2c(-c3ccc(OCCOCCn4cc(CN(C)CCN(C)Cc5cn(CCOCCOc6ccc(-c7oc8ccccc8c(=O)c7OCc7cccc(OC)c7)cc6)nn5)nn4)cc3)oc3ccccc3c2=O)c1 | 64% |
| O=c1cc(-c2ccccc2)oc2cc(OCCCc3cn(CCOCCOc4cccc(-c5oc6ccccc6c(=O)c5OCc5ccccc5)c4)nn3)ccc12 | 65% |
| O=Cc1ccc(OCCCCc2cn(CCOCCOc3ccc(-c4cc(=O)c5cc(F)ccc5o4)cc3)nn2)cc1 | 78% |
| COc1cccc(COc2c(-c3ccc(OCCCCc4cn(CCOCCOc5ccc(-c6cc(=O)c7cc(F)ccc7o6)cc5)nn4)cc3)oc3ccccc3c2=O)c1 | 65% |
| COc1cccc(COc2c(-c3ccc(OCCOCCn4cc(CN(Cc5ccccc5)Cc5cn(CCOCCOc6ccc(-c7oc8ccccc8c(=O)c7OCc7cccc(OC)c7)cc6)nn5)nn4)cc3)oc3ccccc3c2=O)c1 | 80% |
| CN(CCN(C)Cc1cn(CCOCCOc2ccc3oc(-c4ccccc4)cc(=O)c3c2)nn1)Cc1cn(CCOCCOc2ccc3c(=O)cc(-c4ccccc4)oc3c2)nn1 | 99% |
| Cc1ccc(C(=O)/C=C/c2ccc(OCCCCc3cn(CCOCCOCCOc4ccc(-c5oc6ccccc6c(=O)c5OCc5ccccc5)cc4)nn3)cc2)c(O)c1 | 71% |

| SMILES | Survival |
| --- | --- |
| CN(CCN(C)Cc1cn(CCOCCOc2ccc(-c3cc(=O)c4cc(F)ccc4o3)cc2)nn1)Cc1cn(CCOCCOc2ccc(-c3cc(=O)c4cc(F)ccc4o3)cc2)nn1 | 73% |
| O=c1cc(-c2ccccc2)oc2cc(OCCOCCn3cc(-c4ccc(-c5cn(CCOCCOc6ccc7oc(-c8ccccc8)cc(=O)c7c6)nn5)cc4)nn3)ccc12 | 79% |
| Cc1ccc2oc(-c3ccc(OCCOCCOCCn4cc(CCCCOc5ccc6c(=O)cc(-c7ccccc7)oc6c5)nn4)cc3)cc(=O)c2c1 | 51% |
| C#Cc1ccc(C#C)cc1 | 86% |
| COCOc1cc(OCc2ccccc2)c2c(=O)cc(-c3ccc(OCCCc4cn(CCOCCOCCOc5ccc(-c6cc(=O)c7cc(F)ccc7o6)cc5)nn4)cc3)oc2c1 | 58% |
| O=c1cc(-c2ccc(OCCOCCOCCn3cc(CN(Cc4ccccc4)Cc4cn(CCOCCOCCOc5ccc(-c6cc(=O)c7cc(F)ccc7o6)cc5)nn4)nn3)cc2)oc2ccc(F)cc12 | 54% |
| O=c1cc(-c2ccc(OCCOCCOCCn3cc(CN4CCN(Cc5cn(CCOCCOCCOc6ccc(-c7cc(=O)c8cc(F)ccc8o7)cc6)nn5)CC4)nn3)cc2)oc2ccc(F)cc12 | 85% |
| Cc1ccc(O)c(C(=O)/C=C/c2ccc(OCCCCc3cn(CCOCCOCCOc4ccc(-c5cc(=O)c6cc(F)ccc6o5)cc4)nn3)cc2)c1 | 72% |
| CCc1ccc(O)c(C(=O)/C=C/c2ccc(OCCCCc3cn(CCOCCOc4ccc(-c5oc6ccccc6c(=O)c5OCc5cccc(OC)c5)cc4)nn3)cc2)c1 | 76% |
| COCOc1cc(OCc2ccccc2)c2c(=O)cc(-c3ccc(OCCCc4cn(CCOCCOc5cccc(-c6oc7ccccc7c(=O)c6OCc6ccccc6)c5)nn4)cc3)oc2c1 | 74% |
| O=c1cc(-c2ccccc2)oc2cc(OCCN(Cc3ccccc3)Cc3cn(CCOc4cccc5c(=O)cc(-c6ccccc6)oc45)nn3)ccc12 | 80% |
| O=c1cc(-c2ccccc2)oc2cc(OCCCc3cn(CCOCCOCCOc4ccc(-c5oc6ccccc6c(=O)c5OCc5ccccc5)cc4)nn3)ccc12 | 63% |
| Cc1ccc(O)c(C(=O)/C=C/c2ccc(OCCCCc3cn(CCOCCOCCOc4ccc(-c5cc(=O)c6cc(C)ccc6o5)cc4)nn3)cc2)c1 | 67% |
| O=c1c(OCc2ccccc2)c(-c2ccc(OCCOCCOCCn3cc(CN4CCN(Cc5cn(CCOCCOCCOc6ccc(-c7oc8ccccc8c(=O)c7OCc7ccccc7)cc6)nn5)CC4)nn3)cc2)oc2ccccc12 | 96% |
| C#CCNc1ccccc1 | 87% |
| Cc1ccc(C(=O)/C=C/c2ccc(OCCCCc3cn(CCOCCOc4ccc(-c5cc(=O)c6cc(F)ccc6o5)cc4)nn3)cc2)c(O)c1 | 71% |
| O=c1cc(-c2ccccc2)oc2cc(OCCOCCOCCn3cc(CN(CCOc4ccc5c(=O)cc(-c6ccccc6)oc5c4)Cc4ccccc4)nn3)ccc12 | 51% |
| O=C(/C=C/c1ccc(OCCCCc2cn(CCOCCOCCOc3ccc(-c4cc(=O)c5cc(F)ccc5o4)cc3)nn2)cc1)c1ccccc1O | 56% |
| C#CCCCCOc1ccc(-c2cc(=O)c3cc(C)ccc3o2)cc1 | 88% |
| COc1cccc(COc2c(-c3ccc(OCCOCCn4cc(-c5cccc(-c6cn(CCOCCOc7ccc(-c8oc9ccccc9c(=O)c8OCc8cccc(OC)c8)cc7)nn6)c5)nn4)cc3)oc3ccccc3c2=O)c1 | 82% |

| SMILES | Survival |
| --- | --- |
| Cc1ccc(O)c(C(=O)/C=C/c2ccc(OCCCCc3cn(CCOCCOc4ccc(-c5oc6ccccc6c(=O)c5OCc5ccccc5)cc4)nn3)cc2)c1 | 68% |
| O=Cc1ccc(OCCCCc2cn(CCOc3cccc4c(=O)cc(-c5ccccc5)oc34)nn2)cc1 | 83% |
| COCOc1cc(OCc2ccccc2)c2c(=O)cc(-c3ccc(OCCCc4cn(CCOCCOc5ccc(-c6oc7ccccc7c(=O)c6OCc6cccc(OC)c6)cc5)nn4)cc3)oc2c1 | 79% |
| O=c1c(OCc2ccccc2)c(-c2ccc(OCCOCCn3cc(CN(Cc4ccccc4)Cc4cn(CCOCCOc5ccc(-c6oc7ccccc7c(=O)c6OCc6ccccc6)cc5)nn4)nn3)cc2)oc2ccccc12 | 62% |
| O=Cc1ccc(OCCCCc2cn(CCOCCOc3ccc(-c4cc(=O)c5ccccc5o4)cc3)nn2)cc1 | 75% |
| Cc1ccc2oc(-c3ccc(OCCOCCOCCn4cc(CCCCOc5ccc(/C=C/C(=O)c6ccc(F)cc6O)cc5)nn4)cc3)cc(=O)c2c1 | 63% |
| Cc1ccc2oc(-c3ccc(OCCOCCOCCn4cc(CCCOc5ccc(-c6nc7ccccc7c(=O)[nH]6)cc5)nn4)cc3)cc(=O)c2c1 | 72% |
| Cc1ccc2oc(-c3ccc(OCCOCCOCCn4cc(CN(Cc5cn(CCOCCOCCOc6ccc(-c7cc(=O)c8cc(C)ccc8o7)cc6)nn5)Cc5cn(CCOCCOCCOc6ccc(-c7cc(=O)c8cc(C)ccc8o7)cc6)nn5)nn4)cc3)cc(=O)c2c1 | 71% |
| O=c1cc(-c2ccc(OCCOCCn3cc(CCCOc4ccc(-c5cc(=O)c6cc(F)ccc6o5)cc4)nn3)cc2)oc2ccccc12 | 93% |
| COc1cccc(COc2c(-c3ccc(OCCCCc4cn(CCOCCOCCOc5ccc(-c6cc(=O)c7ccccc7o6)cc5)nn4)cc3)oc3ccccc3c2=O)c1 | 58% |
| O=c1cc(-c2ccc(OCCOCCOCCn3cc(CCCOc4ccc(-c5cc(=O)c6cc(F)ccc6o5)cc4)nn3)cc2)oc2ccccc12 | 79% |
| COCOc1cc(OCc2ccccc2)c2c(=O)cc(-c3ccc(OCCCc4cn(CCOc5cccc6c(=O)cc(-c7ccccc7)oc56)nn4)cc3)oc2c1 | 81% |
| COc1cccc(COc2c(-c3ccc(OCCCCc4cn(CCOCCOCCOc5ccc6c(=O)cc(-c7ccccc7)oc6c5)nn4)cc3)oc3ccccc3c2=O)c1 | 78% |
| COc1cccc(COc2c(-c3ccc(OCCCCc4cn(CCOCCOCCOc5ccc(-c6cc(=O)c7cc(F)ccc7o6)cc5)nn4)cc3)oc3ccccc3c2=O)c1 | 60% |
| Cc1ccc(C(=O)/C=C/c2ccc(OCCCCc3cn(CCOCCOCCOc4ccc(-c5cc(=O)c6cc(F)ccc6o5)cc4)nn3)cc2)c(O)c1 | 51% |
| [N-]=[N+]=NCCOCCOc1ccc(-c2oc3ccccc3c(=O)c2OCc2ccccc2)cc1 | 72% |
| [N-]=[N+]=NCCOc1ccc2c(=O)cc(-c3ccccc3)oc2c1 | 79% |
| O=C(/C=C/c1ccc(OCCCCc2cn(CCOCCOc3cccc(-c4oc5ccccc5c(=O)c4OCc4ccccc4)c3)nn2)cc1)c1ccccc1O | 83% |
| Cc1ccc(O)c(C(=O)/C=C/c2ccc(OCCCCc3cn(CCOCCOCCOc4ccc(-c5oc6ccccc6c(=O)c5OCc5ccccc5)cc4)nn3)cc2)c1 | 76% |
